Measured values taken from the M2OR odorant receptor database.
Numbering of substitutions follows the chain as printed.

Assays:
Conditions in all cases: stereoisomer not certain
[1] = molecular target: T1, OR5K1 (Homo sapiens) (UniProt Q8NHB7)
T1 sequence (whole entry): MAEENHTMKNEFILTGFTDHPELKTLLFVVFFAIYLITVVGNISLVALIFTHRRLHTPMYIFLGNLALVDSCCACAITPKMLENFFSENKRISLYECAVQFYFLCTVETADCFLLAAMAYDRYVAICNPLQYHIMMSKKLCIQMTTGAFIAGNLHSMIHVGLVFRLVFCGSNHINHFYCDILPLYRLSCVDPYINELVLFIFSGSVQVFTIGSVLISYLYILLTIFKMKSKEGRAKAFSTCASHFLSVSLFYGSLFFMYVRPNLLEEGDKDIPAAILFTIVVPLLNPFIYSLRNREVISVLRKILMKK
How it was run: (§1)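 Transient luciferase assays in mammalian cell lines were common, though methods varied by source. The values come from published papers and their supplementary material, with extra details from the original authors when needed. Responsive refers to a measured signal the original authors judged statistically different from baseline, and non-responsive (inactive) to the remainder.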

[2] = system: T2, OR5DG A156T
T2 sequence (whole entry): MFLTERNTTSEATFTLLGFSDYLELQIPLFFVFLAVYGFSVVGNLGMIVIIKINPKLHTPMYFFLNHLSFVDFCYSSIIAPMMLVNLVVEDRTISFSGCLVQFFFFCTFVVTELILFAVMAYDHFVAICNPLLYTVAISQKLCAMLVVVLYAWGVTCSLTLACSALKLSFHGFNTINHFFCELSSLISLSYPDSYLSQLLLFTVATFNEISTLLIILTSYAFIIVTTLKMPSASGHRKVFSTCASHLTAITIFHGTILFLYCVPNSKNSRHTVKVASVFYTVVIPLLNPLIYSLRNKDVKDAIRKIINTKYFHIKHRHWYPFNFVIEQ
How it was run: as §1

[3] = system: T3, OR5DI
T3 sequence (whole entry): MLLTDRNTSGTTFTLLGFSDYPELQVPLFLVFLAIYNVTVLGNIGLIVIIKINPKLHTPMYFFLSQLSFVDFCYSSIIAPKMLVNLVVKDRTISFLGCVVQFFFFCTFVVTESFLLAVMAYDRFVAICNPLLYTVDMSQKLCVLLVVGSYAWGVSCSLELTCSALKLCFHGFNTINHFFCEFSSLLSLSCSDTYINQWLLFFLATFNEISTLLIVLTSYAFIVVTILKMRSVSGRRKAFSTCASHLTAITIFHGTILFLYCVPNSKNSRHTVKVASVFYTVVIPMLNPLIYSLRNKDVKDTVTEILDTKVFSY
How it was run: as §1

[4] = molecular target: T4, OR5F1 (Homo sapiens) (UniProt O95221)
T4 sequence (whole entry): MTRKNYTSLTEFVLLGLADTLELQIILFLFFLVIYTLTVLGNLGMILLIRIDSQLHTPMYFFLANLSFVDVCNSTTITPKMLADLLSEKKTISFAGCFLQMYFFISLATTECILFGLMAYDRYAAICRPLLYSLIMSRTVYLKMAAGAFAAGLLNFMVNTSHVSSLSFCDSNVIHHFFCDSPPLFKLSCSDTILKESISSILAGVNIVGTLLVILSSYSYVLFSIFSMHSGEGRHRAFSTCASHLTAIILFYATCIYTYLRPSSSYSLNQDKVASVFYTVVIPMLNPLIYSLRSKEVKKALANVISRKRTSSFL
How it was run: as §1

[5] = system: T5, OR5F1
T5 sequence (whole entry): T4 sequence (whole entry) with S294N
How it was run: as §1

[6] = molecular target: T6, OR5H1 (Homo sapiens) (UniProt A6NKK0)
T6 sequence (whole entry): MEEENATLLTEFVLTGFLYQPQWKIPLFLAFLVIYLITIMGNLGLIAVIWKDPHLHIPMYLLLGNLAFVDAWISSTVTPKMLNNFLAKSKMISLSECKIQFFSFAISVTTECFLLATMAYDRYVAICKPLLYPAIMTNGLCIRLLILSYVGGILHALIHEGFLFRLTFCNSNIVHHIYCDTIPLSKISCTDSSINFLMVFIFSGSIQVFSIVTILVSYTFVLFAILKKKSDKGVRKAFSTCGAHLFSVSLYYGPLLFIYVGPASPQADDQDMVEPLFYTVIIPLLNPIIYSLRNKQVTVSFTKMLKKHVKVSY
How it was run: as §1

[7] = system: T7, OR5H1 F17L A30T H56Q
T7 sequence (whole entry): T6 sequence (whole entry) with F17L, A30T, H56Q
How it was run: as §1

[8] = system: T8, OR5H1 T181N
T8 sequence (whole entry): T6 sequence (whole entry) with T181N
How it was run: as §1

[9] = molecular target: T9, OR5H14 (Homo sapiens) (UniProt A6NHG9)
T9 sequence (whole entry): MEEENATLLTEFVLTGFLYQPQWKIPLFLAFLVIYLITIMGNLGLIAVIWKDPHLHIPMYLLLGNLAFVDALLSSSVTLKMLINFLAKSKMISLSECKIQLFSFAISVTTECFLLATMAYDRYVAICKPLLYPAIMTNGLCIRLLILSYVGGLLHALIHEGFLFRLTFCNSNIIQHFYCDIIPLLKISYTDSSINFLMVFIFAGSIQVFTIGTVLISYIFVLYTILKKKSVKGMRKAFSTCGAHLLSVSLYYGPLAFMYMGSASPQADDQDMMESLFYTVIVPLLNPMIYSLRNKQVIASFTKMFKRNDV
How it was run: as §1

[10] = molecular target: T10, OR5H15 (Homo sapiens) (UniProt A6NDH6)
T10 sequence (whole entry): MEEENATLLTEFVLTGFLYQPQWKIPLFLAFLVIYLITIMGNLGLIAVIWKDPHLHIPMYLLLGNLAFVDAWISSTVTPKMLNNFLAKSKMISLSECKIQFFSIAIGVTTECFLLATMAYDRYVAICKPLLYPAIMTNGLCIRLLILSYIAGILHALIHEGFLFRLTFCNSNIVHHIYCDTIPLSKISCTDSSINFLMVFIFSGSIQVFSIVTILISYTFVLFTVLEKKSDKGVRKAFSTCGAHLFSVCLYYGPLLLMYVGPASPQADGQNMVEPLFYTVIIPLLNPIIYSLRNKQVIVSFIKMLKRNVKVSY
How it was run: as §1

[11] = system: T11, OR5H1
T11 sequence (whole entry): T6 sequence (whole entry) with I153L, T181I
How it was run: as §1

[12] = system: T12, OR5H2
T12 sequence (whole entry): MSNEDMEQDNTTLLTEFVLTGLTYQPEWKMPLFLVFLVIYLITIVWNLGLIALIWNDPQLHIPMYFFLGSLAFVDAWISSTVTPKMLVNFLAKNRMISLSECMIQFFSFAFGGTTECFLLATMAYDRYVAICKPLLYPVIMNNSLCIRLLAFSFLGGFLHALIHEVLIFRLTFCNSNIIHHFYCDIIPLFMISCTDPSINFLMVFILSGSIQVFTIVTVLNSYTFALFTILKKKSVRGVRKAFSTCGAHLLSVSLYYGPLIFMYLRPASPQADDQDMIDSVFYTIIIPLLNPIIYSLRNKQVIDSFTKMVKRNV
How it was run: as §1

[13] = molecular target: T13, OR5H6 (Homo sapiens) (UniProt Q8NGV6)
T13 sequence (whole entry): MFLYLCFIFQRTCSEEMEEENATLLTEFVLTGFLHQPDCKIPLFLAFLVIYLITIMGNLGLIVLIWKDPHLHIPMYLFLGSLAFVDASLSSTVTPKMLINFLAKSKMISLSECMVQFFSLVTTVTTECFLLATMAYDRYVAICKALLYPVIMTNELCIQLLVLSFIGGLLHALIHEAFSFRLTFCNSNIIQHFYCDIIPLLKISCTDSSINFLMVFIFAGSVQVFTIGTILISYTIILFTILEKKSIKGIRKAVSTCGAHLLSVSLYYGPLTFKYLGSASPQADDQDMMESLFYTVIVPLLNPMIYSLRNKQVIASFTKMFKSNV
How it was run: as §1

[14] = molecular target: T14, OR5I1 (Homo sapiens) (UniProt Q13606)
T14 sequence (whole entry): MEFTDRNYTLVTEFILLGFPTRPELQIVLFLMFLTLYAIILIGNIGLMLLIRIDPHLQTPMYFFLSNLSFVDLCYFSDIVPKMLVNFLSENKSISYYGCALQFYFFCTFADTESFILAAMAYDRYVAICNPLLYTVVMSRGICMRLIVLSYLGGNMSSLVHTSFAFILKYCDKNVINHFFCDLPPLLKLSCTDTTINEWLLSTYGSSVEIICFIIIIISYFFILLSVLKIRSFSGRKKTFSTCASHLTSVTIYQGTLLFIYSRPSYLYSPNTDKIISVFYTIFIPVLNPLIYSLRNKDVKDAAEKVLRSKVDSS
How it was run: as §1

[15] = molecular target: T15, OR5J2 (Homo sapiens) (UniProt Q8NH18)
T15 sequence (whole entry): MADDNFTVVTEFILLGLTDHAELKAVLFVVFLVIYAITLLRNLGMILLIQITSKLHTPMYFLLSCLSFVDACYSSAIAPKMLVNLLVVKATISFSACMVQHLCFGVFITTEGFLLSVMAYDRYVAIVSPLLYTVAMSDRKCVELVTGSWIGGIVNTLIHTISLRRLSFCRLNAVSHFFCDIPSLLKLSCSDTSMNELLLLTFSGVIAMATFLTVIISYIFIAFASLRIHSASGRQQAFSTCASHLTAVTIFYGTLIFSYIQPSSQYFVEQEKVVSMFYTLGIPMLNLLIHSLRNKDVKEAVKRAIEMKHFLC
How it was run: as §1

[16] = molecular target: T16, OR5K2 (Homo sapiens) (UniProt Q8NHB8)
T16 sequence (whole entry): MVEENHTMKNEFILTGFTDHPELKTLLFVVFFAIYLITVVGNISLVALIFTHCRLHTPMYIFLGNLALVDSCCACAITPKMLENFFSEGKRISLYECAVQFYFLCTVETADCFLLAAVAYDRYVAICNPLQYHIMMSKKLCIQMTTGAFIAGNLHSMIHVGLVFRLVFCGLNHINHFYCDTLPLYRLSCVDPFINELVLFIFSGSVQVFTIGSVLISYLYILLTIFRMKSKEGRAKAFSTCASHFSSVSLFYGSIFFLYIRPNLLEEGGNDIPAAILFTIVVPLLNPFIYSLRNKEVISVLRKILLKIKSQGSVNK
How it was run: as §1

[17] = system: T17, OR5K2 L197M
T17 sequence (whole entry): T16 sequence (whole entry) with L197M
How it was run: as §1

[18] = molecular target: OR5G3 (Homo sapiens) (UniProt P0C626)
OR5G3 (Homo sapiens), sequence (P0C626 whole entry): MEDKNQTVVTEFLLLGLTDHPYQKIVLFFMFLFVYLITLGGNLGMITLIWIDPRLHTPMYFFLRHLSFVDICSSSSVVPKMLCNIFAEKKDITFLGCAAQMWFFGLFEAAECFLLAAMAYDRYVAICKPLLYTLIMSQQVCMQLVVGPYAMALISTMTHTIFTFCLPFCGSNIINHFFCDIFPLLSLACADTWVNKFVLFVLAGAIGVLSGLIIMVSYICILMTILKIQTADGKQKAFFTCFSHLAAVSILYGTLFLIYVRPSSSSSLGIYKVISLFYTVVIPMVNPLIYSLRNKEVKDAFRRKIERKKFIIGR
How it was run: as §1

[19] = molecular target: OR5H8 (Homo sapiens) (UniProt P0DN80)
OR5H8 (Homo sapiens), sequence (P0DN80 whole entry): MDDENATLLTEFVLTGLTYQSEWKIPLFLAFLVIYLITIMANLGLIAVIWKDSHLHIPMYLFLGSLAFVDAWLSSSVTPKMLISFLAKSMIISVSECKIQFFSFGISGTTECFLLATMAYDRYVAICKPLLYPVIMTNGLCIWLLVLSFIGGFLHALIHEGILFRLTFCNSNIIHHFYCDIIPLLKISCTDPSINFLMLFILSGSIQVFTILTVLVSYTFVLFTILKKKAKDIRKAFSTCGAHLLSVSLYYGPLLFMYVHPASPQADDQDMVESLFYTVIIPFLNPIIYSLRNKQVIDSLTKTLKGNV
How it was run: as §1

Measured: odorant receptor agonist call;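 also: active if original authors judged signal statistically different from baseline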

CCOC(=O)C=Cc1ccccc1
inactive: [1]

C=CC(=C)CCC=C(C)C
inactive: [1]

C=C(C)C1CC=C(C)CC1 (centres undefined)
inactive: [1]

CCC(S)C(C)=O (centres undefined)
inactive: [1]

CCOC(=O)C(C)C
inactive: [1]

CCC1OC(C)=C(O)C1=O (centres undefined)
not listed: [18] | [19]
inactive: all other assays above

CCC1OC(=O)C(O)=C1C (centres undefined)
not listed: [18] | [19]
inactive: all other assays above

CC1CCCCCCCCCCCCC(=O)C1 (centres undefined)
inactive: [4] | [18] | [9] | [10] | [12] | [13] | [19] | [14] | [15] | [16]

CCC(S)C(C)CO (centres undefined)
inactive: [4] | [6] | [9] | [10] | [12] | [13] | [15] | [1] | [16]

CCCCCC(S)C(C)CO (centres undefined)
inactive: [4] | [6] | [9] | [10] | [12] | [13] | [15] | [1] | [16]

CC(=O)OCC=Cc1ccccc1
inactive: [1]

CCCCCCC=CCCC=O
not listed: [8] | [11] | [18] | [19]
inactive: all other assays above

CCC=CCC=O
inactive: [1]

CCCCCC1CCC(=O)O1 (centres undefined)
inactive: [1]

CC(CO)CS (centres undefined)
inactive: [4] | [6] | [9] | [10] | [12] | [13] | [15] | [1] | [16]

O=c1ccc2ccccc2o1
inactive: [1]

CCC(C)CCC(=O)[O-] (centres undefined)
inactive: [1]

CCCCCCCCC=CC=O
inactive: [1]

CCC(=O)C(C)=O
inactive: [1]

CCCCC(C)CCC(=O)O (centres undefined)
inactive: [1]

CC1=C(O)C(=O)OC1C (centres undefined)
not listed: [18] | [19]
inactive: all other assays above

CC(=O)c1c(C)c([N+](=O)[O-])c(C(C)(C)C)c([N+](=O)[O-])c1C
inactive: [4] | [18] | [9] | [10] | [12] | [13] | [19] | [14] | [15] | [16]

CCCCCCC1CCC(=O)O1 (centres undefined)
inactive: [1]

CCC(=O)C(C)S (centres undefined)
inactive: [1]

CCOC(=O)CCSC
inactive: [1]
